Test results: ChEMBL document CHEMBL4480436, “Lead optimization of selective tubulin inhibitors as anti-trypanosomal agents” (Bioorg Med Chem, 2019)

Experiments:
[1] = test system: Trypanosoma brucei brucei; test: Antiparasitic activity against Trypanosoma brucei brucei Lister 427 assessed as reduction in parasite viability after 48 hrs by MTS assay; assay type: functional, organism-based; conditions: Lister 427, 48 h
Summary of the method: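 Bloodstream-form Lister 427 grown in HMI-9 with 10% FBS, 37 °C, 7.5% CO2. 5000 cells/well exposed to graded concentrations with 0.1% DMSO for 48 h at 37 °C. MTS/PMS reagent then added, 3 h at 37 °C, formazan read at 490 nm. Quadruplicate data normalized and fitted to dose–response curves for IC50 (Mean ± S.D.).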

HEK293 = test: Cytotoxicity against HEK293 cells after 48 hrs by MTT assay; assay type: cell-based; conditions: Homo sapiens, HEK293, 48 h
Summary of the method: (§1)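 Cells kept in RPMI1640 with 10% heat-inactivated FBS, 2 mM L-glutamine, 1 mM pyruvate, pen-strep, 37 °C, 5% CO2. 3000 cells/well seeded 24 h, then exposed to graded concentrations (DMSO ≤0.1% final) for 48 h. Then 0.5 mg/mL MTT 3 h at 37 °C, DMSO solubilization, absorbance 570 nm. Quadruplicate data fitted to dose–response curves for IC50.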

RAW264.7 = test: Cytotoxicity against mouse RAW264.7 cells after 48 hrs by MTT assay; assay type: cell-based; conditions: RAW264.7, 48 h; summary of the method: as §1
[2] = Selectivity index, ratio of IC50 for HEK293 cells to IC50 for Trypanosoma brucei brucei Lister 427; assay type: toxicity; conditions: human, read-out: Ratio IC50
Summary of the method: (§2)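 Ratio of mammalian MTT IC50 (48 h) to T. brucei MTS IC50 (48 h), both from quadruplicate dose–response fits.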

[3] = Selectivity index, ratio of IC50 for mouse RAW264.7 cells to IC50 for Trypanosoma brucei brucei Lister 427; assay type: toxicity; conditions: read-out: Ratio IC50; summary of the method: as §2
[4] = 1-Octanol/DDH2O partition coefficient, log P of the compound incubated for 48 hrs under stirring condition measured by UV-Vis spectrophotometric method; assay type: physicochemical
Summary of the method: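 Slow-stir shake method (OECD-based, modified): compound dissolved in water-saturated 1-octanol, centrifuged 5000 rpm 5 min, supernatant mixed with equal volume octanol-saturated water, stirred at room temperature 48 h. Phases separated by centrifugation; octanol-phase UV absorbance read before and after. Log P = log[Ax/(A0−Ax)]. Repeated three times, Mean ± SD.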

[5] = test system: Trypanosoma brucei brucei; test: Inhibition of tubulin polymerization in Trypanosoma brucei brucei Lister 427 assessed as increase in non-polymerized tubulin after 12 hrs by Western blot analysis
Summary of the method: (§3)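 Trypanosomes treated with different doses (0.5% DMSO) for 12 h, washed in TDB pH 7.4 and lysed in Pipes pH 6.8/EGTA/MgCl2/0.15% Triton X-100/glycerol buffer, 4 °C, 5 min. Lysate spun 15,000 g 30 min at 4 °C: supernatant taken as non-polymerized tubulin, RIPA-resuspended pellet as polymerized. Equal cell equivalents (1.83 × 10^7) run on 10% SDS-PAGE for western blot.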

[6] = test system: Trypanosoma brucei brucei; test: Inhibition of tubulin polymerization in Trypanosoma brucei brucei Lister 427 assessed as decrease in polymerized tubulin after 12 hrs by Western blot analysis; summary of the method: as §3

SMILES	IC50 [1]	IC50 (HEK293)	IC50 (RAW264.7)	selectivity ratio [2]	selectivity ratio [3]	logP at 48 h ([4]; 1-octanol/DDH2O)	logP ([4]; octanol/water, 48 h)	inhibition [5]	inhibition [6]
CCS(=O)(=O)Nc1ccc(NC(=O)c2ccc(Cl)cc2)cc1Cl	19.1 µM	> 250 µM	> 250 µM	> 13	> 13	–	–	–	–
CCS(=O)(=O)Nc1ccc(NC(=O)c2ccc(Cl)c([N+](=O)[O-])c2)cc1C	19.4 µM	144 µM	141 µM	7	7	–	–	–	–
COc1cc(NC(=O)c2cccc(C(F)(F)F)c2)ccc1NS(=O)(=O)C(F)(F)F	43 µM	> 250 µM	75.2 µM	> 6	2	–	–	–	–
CCS(=O)(=O)Nc1ccc(NC(=O)c2cccc(C(F)(F)F)c2)cc1Cl	7.81 µM	159 µM	62.4 µM	20	8	–	–	–	–
O=C(Nc1ccc(NS(=O)(=O)C(F)(F)F)c(Cl)c1)c1cccc(C(F)(F)F)c1	> 62.5 µM	210 µM	55.8 µM	< 4	< 1	–	–	–	–
CN(c1ccc(NC(=O)c2ccc(C#N)cc2)cc1OCc1ccc(C(F)(F)F)cc1)S(=O)(=O)Cc1ccccc1	–	–	–	–	–	2.9	–	–	–
CCS(=O)(=O)Nc1ccc(NC(=O)c2ccc(C#N)cc2)cc1Cl	38 µM	> 250 µM	226 µM	> 7	6	–	–	–	–
CCS(=O)(=O)Nc1ccc(NC(=O)c2ccc(C#N)cc2)cc1F	> 62.5 µM	26.4 µM	107 µM	< 1	< 2	–	–	–	–
CS(=O)(=O)Nc1ccc(NC(=O)c2ccc(Cl)cc2)cc1Cl	> 62.5 µM	167 µM	79.9 µM	< 3	< 2	–	–	–	–
CCS(=O)(=O)Nc1ccc(NC(=O)c2ccc(Cl)c([N+](=O)[O-])c2)cc1OC	> 62.5 µM	63.6 µM	5.66 µM	< 2	< 1	–	–	–	–
O=C(Nc1ccc(NS(=O)(=O)C(F)(F)F)c(Cl)c1)c1cc(C(F)(F)F)cc(C(F)(F)F)c1	47.4 µM	> 250 µM	136 µM	> 5	3	–	–	–	–
CS(=O)(=O)Nc1ccc(NC(=O)c2ccc(Cl)cc2)cc1F	> 62.5 µM	216 µM	22.2 µM	< 4	< 1	–	–	–	–
O=C(Nc1ccc(NS(=O)(=O)C(F)(F)F)c(F)c1)c1cc(C(F)(F)F)cc(C(F)(F)F)c1	9.39 µM	164 µM	112 µM	17	12	–	–	–	–
O=C(Nc1ccc(NS(=O)(=O)C(F)(F)F)c(Cl)c1)c1ccc(Cl)c([N+](=O)[O-])c1	47.6 µM	228 µM	31.7 µM	5	1	–	–	–	–
CCS(=O)(=O)Nc1ccc(NC(=O)c2cc(C(F)(F)F)cc(C(F)(F)F)c2)cc1Cl	1.73 µM	32.2 µM	64.1 µM	19	37	–	–	–	–
Cc1cc(NC(=O)c2cccc(C(F)(F)F)c2)ccc1NS(C)(=O)=O	16.7 µM	194 µM	110 µM	12	7	–	–	–	–
Cc1cc(NC(=O)c2ccc(C#N)cc2)ccc1NS(C)(=O)=O	> 62.5 µM	43.5 µM	171 µM	< 1	< 3	–	–	–	–
O=C(Nc1ccc(NS(=O)(=O)C(F)(F)F)c(F)c1)c1cccc(C(F)(F)F)c1	47.4 µM	152 µM	34.4 µM	3	1	–	–	–	–
CS(=O)(=O)Nc1ccc(NC(=O)c2ccc(Cl)c([N+](=O)[O-])c2)cc1F	> 62.5 µM	23.1 µM	102 µM	< 1	< 2	–	–	–	–
Cc1cc(NC(=O)c2cc(C(F)(F)F)cc(C(F)(F)F)c2)ccc1NS(=O)(=O)C(F)(F)F	20.7 µM	182 µM	40.7 µM	9	2	–	–	–	–
CCS(=O)(=O)Nc1ccc(NC(=O)c2ccc(Cl)c([N+](=O)[O-])c2)cc1F	8.39 µM	83.7 µM	198 µM	10	24	–	–	–	–
Cc1cc(NC(=O)c2cccc(C(F)(F)F)c2)ccc1NS(=O)(=O)C(F)(F)F	21.7 µM	131 µM	8.72 µM	6	< 1	–	–	–	–
CCS(=O)(=O)Nc1ccc(NC(=O)c2cccc(C(F)(F)F)c2)cc1OC	35.7 µM	> 250 µM	84.8 µM	> 7	2	–	–	–	–
N#Cc1ccc(C(=O)Nc2ccc(NS(=O)(=O)C(F)(F)F)c(F)c2)cc1	2.1 µM	> 250 µM	> 250 µM	> 119	> 119	–	0.998	Dose-dependent effect	Dose-dependent effect
CCS(=O)(=O)Nc1ccc(NC(=O)c2ccc(Cl)c([N+](=O)[O-])c2)cc1Cl	2.21 µM	63.8 µM	125 µM	29	57	–	–	–	–
CCS(=O)(=O)Nc1ccc(NC(=O)c2cccc(C(F)(F)F)c2)cc1C	35.3 µM	210 µM	114 µM	6	3	–	–	–	–
O=C(Nc1ccc(NS(=O)(=O)C(F)(F)F)c(F)c1)c1ccc(Cl)c([N+](=O)[O-])c1	16.8 µM	194 µM	188 µM	12	11	–	–	–	–
CCS(=O)(=O)Nc1ccc(NC(=O)c2cc(C(F)(F)F)cc(C(F)(F)F)c2)cc1C	12.5 µM	126 µM	124 µM	10	10	–	–	–	–
CCS(=O)(=O)Nc1ccc(NC(=O)c2cc(C(F)(F)F)cc(C(F)(F)F)c2)cc1OC	11.6 µM	> 250 µM	> 250 µM	> 22	> 22	–	–	–	–
CCS(=O)(=O)Nc1ccc(NC(=O)c2cccc(C(F)(F)F)c2)cc1F	33.9 µM	94.8 µM	119 µM	3	4	–	–	–	–
